The text below walks through data of PubChem BioAssay AID1296 (Columbia University Molecular Screening Center, 2008).

Among all 130,000 compounds or so, about 1,000 (0.77%) were called active. About 1% were inconclusive and are not listed.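 How the source made its calls: active means activation at 2 µM above a set limit, confirmed on inspection of the cell images; inconclusive means above the set limit but not confirmed on image inspection; inactive means the rest.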 Many of the other results were omitted from the sample, so actives are more common in it than they were.

The assay can be described thus: insulin gene promoter stimulation in islet cells – imaging, TRM-6 cells, eGFP reporter, cell count, primary screen (AID 1296).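 On activation: share of cells whose green reporter signal exceeds an intensity cutoff.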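 On normalized cell count: cells counted after 48 h compound exposure.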 Particulars: at 2 µM; activation: stronger effect = higher value, plate-scaled: unstimulated 0, stimulated control 100; normalized cell count: measured here: cell count (toxicity). The method, boiled down: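 Test system: human fetal islet-derived TRM-6 cells with tamoxifen-inducible insulin promoter–eGFP reporter; schedule: overnight tamoxifen, then two-day compound incubation at 37 °C; measured by: high-content imaging of fixed cells with Hoechst nuclear stain; evaluation: percent cells above green-intensity threshold, converted to percent activation versus plate controls; control set: stimulated and unstimulated wells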
In the case of `Cc1ccc(C2CC2C(=O)NN)cc1` (centres undefined), the activation was 0% (inactive) and the normalized cell count came out at 90.7%.

As for `COC(=O)c1ccc(Cc2ccccc2)o1`, the activation was -92.9% (inactive) and the normalized cell count turned out to be 83.1%.

Consider `COc1ccc(N(C(=O)c2ccc(C)cc2)S(=O)(=O)c2cccs2)cc1`, for which the activation is 3.85% (inactive) and the normalized cell count was determined as 171%.

With `COC(=O)c1cc(OC)c(OC)cc1NC(=O)CSc1ccc(C)cc1`, the activation is 3.33% (inactive) and the normalized cell count came to 108%.

On to `Cc1ccccc1C(OCCN(C)C)C1CCCCC1` (centres undefined), for which the activation is -9.38% (inactive) and the normalized cell count came to 72.9%.

Regarding `O=C(CSc1nnc(-c2c[nH]c3ccccc23)o1)c1ccccc1`, the activation is 0% (inactive) and the normalized cell count worked out at 133%.

Turning to `Cc1ccc(S(=O)(=O)NC(=O)COc2ccccc2C)cc1`, the activation is -81.2% (inactive) and the normalized cell count amounted to 150%.

For the compound `Cc1cc(C)cc(NC(=O)c2cccc(NC(=O)C3C4CC5OC(=O)C3C5C4)c2)c1` (centres undefined), the activation is 76.7% (active) and the normalized cell count amounted to 85.6%.

Turning to `O=C(CSCc1ccc([N+](=O)[O-])cc1)Nc1cccc(C(=O)Nc2ccccc2C(=O)O)c1`, the activation is 8.33% (inactive) and the normalized cell count amounted to 107%.

For the compound `CCCn1nnnc1NC(=O)COc1ccc(Cl)cc1C`, the activation is 9.09% (inactive) and the normalized cell count was 95.5%.

As for `O=C(Nc1ccccc1)N1CCN(Cc2ccccc2)CC1`, the activation was 4.22% (inactive) and the normalized cell count turned out to be 57.8%.

`Cc1ccc(S(=O)(=O)c2ccc(Cl)cc2)cc1S(=O)(=O)NC(C(=O)O)C(C)C` (centres undefined): the activation was 3.85% (inactive) and the normalized cell count was 127%.

`O=C1C(Cl)=C(N2CCOCC2)C(=O)N1c1ccccc1`: the activation is 0% (inactive) and the normalized cell count worked out at 129%.

`O=C(CSc1nnc(Cn2cnc3ccccc32)o1)c1ccccc1`: the activation was 0% (inactive) and the normalized cell count is 112%.

Consider `Cc1cccc(C(=O)Nc2ccc(CC(=O)O)cc2)c1`, for which the activation is 226% (inactive) and the normalized cell count was determined as 56.2%.

Take `Cc1cc(NC(=O)COC(=O)COc2ccc(Cl)cc2C)c([N+](=O)[O-])cc1C`: the activation is 0% (inactive) and the normalized cell count is 143%.

Regarding `O=C(CN1C(=O)NC2(CCCCCC2)C1=O)NC1CC1`, the activation is 542% (active) and the normalized cell count turned out to be 78.5%.

Take `CC(NC(=O)Nc1ccc2c(c1)OCO2)c1ccncc1` (centres undefined): the activation is -5.26% (inactive) and the normalized cell count amounted to 112%.

Regarding `O=C1OC(NC(=O)c2ccccc2)C(N2CCOCC2)=C1Cl` (centres undefined), the activation is 162% (active) and the normalized cell count came to 118%.

Turning to `Cc1cccc(N(C(=O)Cc2cccs2)C(C(=O)NCc2ccco2)c2ccncc2)c1` (centres undefined), the activation was 107% (inactive) and the normalized cell count was found to be 58.7%.

Take `Nc1ccc(-n2nncc2-c2ccco2)cc1`: the activation is 406% (active) and the normalized cell count stood at 53.5%.

Consider `N#C/C(=C/c1ccc(N2CCOCC2)o1)C(=O)N1CCOCC1`, for which the activation was 7.69% (inactive) and the normalized cell count amounted to 59.4%.

On to `Cc1ccccc1NC(=O)C(C)c1ccc(-c2ccccc2)c(F)c1` (centres undefined), for which the activation is -2.7% (inactive) and the normalized cell count was 168%.

In the case of `CC(C)C(C)(C#N)NC(=O)CSc1nncn1-c1ccccc1` (centres undefined), the activation was -7.14% (inactive) and the normalized cell count is 91.1%.

Consider `Cc1cccc(-n2cc(CN3CCN(C(=O)c4ncn[nH]4)CC3)c(-c3cccc(F)c3)n2)c1`, for which the activation is 0% (inactive) and the normalized cell count was found to be 108%.

Take `Cc1nn(-c2ccccc2)c(C)c1NC(=O)COc1ccc(Cl)cc1Cl`: the activation is 3.7% (inactive) and the normalized cell count came to 120%.

For the compound `CCCC(=O)Nc1ccc(C(=O)NCCCn2ccnc2)cc1`, the activation was 456% (active) and the normalized cell count is 48.4%.

With `CCCC(=O)C1CCN(Cc2ccccc2)CC1`, the activation is 0% (inactive) and the normalized cell count came to 122%.

Take `COc1cc(/C=N/NC(=O)c2cc(C)n(-c3ccc(F)cc3)c2C)cc(OC)c1O`: the activation was 129% (inactive) and the normalized cell count came out at 121%.

Turning to `CSCCC(=O)N1CCCC(CNC(=O)c2ccccc2Cl)C1` (centres undefined), the activation is 7.14% (inactive) and the normalized cell count was 83%.

With `Cc1nn(-c2ccccn2)c2c1C(c1ccncc1)C1=C(CC(C)(C)CC1=O)N2` (centres undefined), the activation is -6.9% (inactive) and the normalized cell count is 120%.

`Cc1onc(C(=O)NN)c1C(=O)N1CCN(C(c2ccccc2)c2ccccc2)CC1`: the activation is -81.8% (inactive) and the normalized cell count was 29.3%.

Take `COC(=O)c1ccc(COC(=O)c2c(C)nn(Cc3ccccc3Cl)c2Cl)o1`: the activation is 5.26% (inactive) and the normalized cell count stood at 164%.

In the case of `NC(=O)c1ccc(CN2CCC(Cc3ccccc3)CC2)cc1`, the activation is 347% (active) and the normalized cell count amounted to 40.1%.

As to `CCCOCC(O)CC(CC)C(=O)NNC(=S)Nc1ccccc1` (centres undefined), the activation is 0% (inactive) and the normalized cell count was determined as 106%.

For `Cc1c(C(=O)N2CCOCC2)[nH]c2ccc(OCc3ccccc3)cc12`, the activation was 104% (active) and the normalized cell count was found to be 126%.

Consider `O=C(NCc1ccco1)c1nn2cccnc2c1Cl`, for which the activation was 0% (inactive) and the normalized cell count stood at 126%.

Take `Cn1c(SCC(=O)N2CCCc3ccccc32)nc2ccccc2c1=O`: the activation was 57.1% (inactive) and the normalized cell count is 100%.

In the case of `CCS(=O)(=O)c1ccc2oc(SCC(=O)N3c4ccccc4CC3C)nc2c1` (centres undefined), the activation was 457% (active) and the normalized cell count was found to be 101%.

Take `COc1cc(/C=C2/C(=O)ON=C2C)ccc1OCc1cccc(F)c1`: the activation is 0% (inactive) and the normalized cell count was 98.9%.

Consider `Cc1ccc(C(=O)N/C(=C/c2cccs2)C(=O)N2CCCCC2)cc1`, for which the activation is 0% (inactive) and the normalized cell count is 111%.

With `COc1ccc(C(=O)CSc2n[nH]c(N)n2)cc1`, the activation is 7.41% (inactive) and the normalized cell count was found to be 116%.

As for `COc1ccc(OCC(=O)N2CCN(C(=O)COc3ccccc3)CC2)cc1`, the activation was 411% (active) and the normalized cell count stood at 70.2%.

Take `O=C(Cc1coc2ccc3ccccc3c12)NCc1cccs1`: the activation is -2.94% (inactive) and the normalized cell count worked out at 153%.

As for `O=Cc1cn(Cc2ccccc2)nc1-c1cccnc1`, the activation was 2.44% (inactive) and the normalized cell count was 212%.

Consider `CC(CNC(=O)c1ccc(N)cc1)NC(=O)c1ccc(N)cc1` (centres undefined), for which the activation was 2.33% (inactive) and the normalized cell count was 108%.

In the case of `COc1ccc(OC)c(CNC(=O)c2cc(=O)[nH]c3ccc(S(=O)(=O)N4CCCC4)cc23)c1`, the activation was 0% (inactive) and the normalized cell count worked out at 73.7%.
